The record followed here is ChEMBL document CHEMBL2203216, “Fluoride enhances the activity of fungicides that destabilize cell membranes” (2012).

Assay [1] relates to Saccharomyces cerevisiae. The assay is described as follows: Antifungal activity against Saccharomyces cerevisiae MYH 500 assessed as growth inhibition in presence of 80 mM sodium fluoride after 9 hrs. In kind it is functional, organism-based. The method in brief: (§1)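 S. cerevisiae growth in liquid medium with amphotericin B over a concentration series, plus a fixed 30 mM or 80 mM of NaF, KCl or NaCl. Cultures were shaken at 30°C for 9 h.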

Assay [2] concerns Saccharomyces cerevisiae. In words: Antifungal activity against Saccharomyces cerevisiae MYH 500 assessed as growth inhibition in presence of 30 mM sodium fluoride after 9 hrs. Format: functional, organism-based. The method, boiled down:
as §1

Assay [3] concerns Neurospora crassa. The assay is described as follows: Antifungal activity against Neurospora crassa FGSC 2225 assessed as growth inhibition in presence of 10 mM sodium fluoride after 24 hrs relative to untreated control. Format: functional. The method in brief: (§2)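 Filamentous fungus grown in liquid medium tubes with fluoride plus a drug series. Growth was scored visually after 24 h. The endpoint was the lowest concentration tube showing little or no visible growth.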

The test system of assay [4] is Aspergillus nidulans. The assay is described as follows: Antifungal activity against Aspergillus nidulans ATCC 38163 assessed as growth inhibition in presence of 10 mM sodium fluoride after 24 hrs. Format: functional, organism-based.
For assay [5], the system named is Aspergillus nidulans. The assay is described as follows: Antifungal activity against Aspergillus nidulans ATCC 38163 assessed as growth inhibition in presence of 30 mM sodium fluoride after 24 hrs. In kind it is functional, organism-based.
For assay [6], the system named is Saccharomyces cerevisiae. In words: Antifungal activity against Saccharomyces cerevisiae MYH 500 assessed as growth inhibition in presence of 80 mM sodium fluoride after 48 hrs relative to untreated control. Format: functional.
The test system of assay [7] is Saccharomyces cerevisiae. The assay is described as follows: Potentiation of fluoride-induced antimicrobial effect against Saccharomyces cerevisiae MYH 500 assessed as increase in growth inhibition at 10 nM in presence of 30 to 100 mM sodium fluoride after 48 hrs. Format: functional, organism-based. The method in brief: (§3)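 S. cerevisiae growth curves in liquid medium over 48 h. Amphotericin B was tested alone or at a fixed 10 nM or 20 nM with a range of sodium fluoride concentrations. Growth was followed as culture density.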

For assay [8], the system named is Saccharomyces cerevisiae. In words: Antifungal activity against Saccharomyces cerevisiae MYH 500 assessed as growth inhibition in presence of 30 mM NaCl after 9 hrs. Format: functional, organism-based. The method in brief: as §1
Assay [9] concerns Saccharomyces cerevisiae. The assay is described as follows: Antifungal activity against Saccharomyces cerevisiae MYH 500 assessed as growth inhibition in presence of 30 mM Kcl after 9 hrs. Format: functional, organism-based. The method, boiled down:
as §1

Assay [10] relates to Neurospora crassa. The assay is described as follows: Antifungal activity against Neurospora crassa FGSC 2225 assessed as growth inhibition in presence of 30 mM sodium fluoride after 24 hrs relative to untreated control. Format: functional. The method, boiled down:
as §2

Assay [11] relates to Saccharomyces cerevisiae. In words: Antifungal activity against Saccharomyces cerevisiae MYH 500 assessed as growth inhibition at 300 nM after 48 hrs. Format: functional, organism-based. The method in brief:
as §3

Assay [12] relates to Saccharomyces cerevisiae. In words: Antifungal activity against Saccharomyces cerevisiae MYH 500 assessed as growth inhibition in presence of 30 mM sodium fluoride after 48 hrs relative to untreated control. In kind it is functional.
Assay [13] concerns Saccharomyces cerevisiae. The assay is described as follows: Antifungal activity against Saccharomyces cerevisiae MYH 500 assessed as growth inhibition in presence of 80 mM NaCl after 9 hrs. In kind it is functional, organism-based. The method in brief:
as §1

The test system of assay [14] is Saccharomyces cerevisiae. The assay is described as follows: Antifungal activity against Saccharomyces cerevisiae MYH 500 assessed as growth inhibition in presence of 80 mM Kcl after 9 hrs. In kind it is functional, organism-based. The method, boiled down:
as §1

For assay [15], the system named is Saccharomyces cerevisiae. The assay is described as follows: Potentiation of fluoride-induced antimicrobial effect against Saccharomyces cerevisiae MYH 500 assessed as increase in growth inhibition at 10 nM in presence of 60 mM sodium fluoride after 48 hrs. In kind it is functional, organism-based. The method in brief: as §3
The test system of assay [16] is Neurospora crassa. The assay is described as follows: Antifungal activity against Neurospora crassa FGSC 2225 assessed as growth inhibition at 300 nM after 24 hrs. In kind it is functional, organism-based. The method, boiled down:
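N. crassa, a filamentous fungus, was grown in liquid medium with amphotericin B for 24 h. Growth was scored visually in tubes, and the lowest concentration showing little or no visible growth was noted.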

For assay [17], the system named is Saccharomyces cerevisiae. The assay is described as follows: Potentiation of fluoride-induced antimicrobial effect against Saccharomyces cerevisiae MYH 500 assessed as increase in growth inhibition at 20 nM in presence of 30 to 100 mM sodium fluoride after 48 hrs. Format: functional, organism-based. The method, boiled down:
as §3

The test system of assay [18] is Saccharomyces cerevisiae. The assay is described as follows: Antifungal activity against Saccharomyces cerevisiae MYH 500 at 10 nM after 48 hrs. Format: functional, organism-based. The method, boiled down: as §3
Assay [19] has as its system Saccharomyces cerevisiae. The assay is described as follows: Antifungal activity against Saccharomyces cerevisiae MYH 500 at 30 to 70 nM after 48 hrs. Format: functional, organism-based. The method in brief: as §3
Assay [20] deals with Saccharomyces cerevisiae. The assay is described as follows: Antifungal activity against Saccharomyces cerevisiae MYH 500 assessed as growth inhibition at 3 mM in presence of 30 mM sodium fluoride after 24 hrs relative to untreated control. Format: functional, organism-based.
The subject of assay [21] is Saccharomyces cerevisiae. In words: Antifungal activity against Saccharomyces cerevisiae MYH 500 assessed as growth inhibition at 3 mM after 48 hrs. In kind it is functional, organism-based.
Assay [22] deals with Saccharomyces cerevisiae. The assay is described as follows: Antifungal activity against Saccharomyces cerevisiae MYH 500 assessed as growth inhibition at 3 mM in presence of 30 mM sodium fluoride after 48 hrs relative to untreated control. In kind it is functional.

The source made the active and inactive calls. The calls are words filed in the database; no cut-off is given here. Numbered stars: 1 amine (or outer) side, 2 acyl side, 3 side chain; on linkers, the order of the positions; unused ones are H or OH. Bridge positions count the residues as written; N and C are the ends. Square brackets hold non-standard residues; d marks the D form. Peptide text beside a SMILES is read from it. * marks the point of attachment. Orn(4R-OH,5R-OH) = O=C([C@H](C[C@@H](O)[C@@H](O)N[*:3])N[*:1])[*:2]; hTyr(3S-OH,4S-OH) = N[C@H](C(=O)O)[C@H](O)[C@@H](O)c1ccc(O)cc1; Pro(3S-OH,4S-Me) = C[C@H]1CN[C@H](C(=O)O)[C@H]1O; Palmitoyl = CCCCCCCCCCCCCCCC(=O)*; Hyp = O=C(O)[C@@H]1C[C@@H](O)CN1

Take `CN(C/C=C/C#CC(C)(C)C)Cc1cccc2ccccc12`: the “growth inhibition (GI)” value with Saccharomyces cerevisiae [1] and with Saccharomyces cerevisiae [2] was “inactive” each time.
Take `CCC(C)n1ncn(-c2ccc(N3CCN(c4ccc(OCC5COC(Cn6cncn6)(c6ccc(Cl)cc6Cl)O5)cc4)CC3)cc2)c1=O` (centres undefined): the “growth inhibition (GI)” value with Saccharomyces cerevisiae [1] and in the assay with Saccharomyces cerevisiae [2] was “inactive” in each case.
Regarding `C[C@@H]1[C@H](O)[C@@H](C)/C=C/C=C/C=C/C=C/C=C/C=C/C=C/[C@H](O[C@@H]2O[C@H](C)[C@@H](O)[C@H](N)[C@@H]2O)C[C@@H]2O[C@](O)(C[C@@H](O)C[C@@H](O)[C@H](O)CC[C@@H](O)C[C@@H](O)CC(=O)O[C@H]1C)C[C@H](O)[C@H]2C(=O)O` [AMPHOTERICIN B], the “fold change (FC)” value in the assay on Neurospora crassa [3] is on record as 4; in the assay on Saccharomyces cerevisiae [6], 30; in the assay on Neurospora crassa [10] it was 10; in the assay on Saccharomyces cerevisiae [12], 10. For the same compound, the “growth inhibition (GI)” value with Aspergillus nidulans [4], in the assay on Aspergillus nidulans [5], in the assay with Saccharomyces cerevisiae [7], in the assay on Saccharomyces cerevisiae [8], with Saccharomyces cerevisiae [9] and with Saccharomyces cerevisiae [11] was “Active” each time. The “growth inhibition (GI)” value in the assay with Saccharomyces cerevisiae [13], with Saccharomyces cerevisiae [14], in the assay on Saccharomyces cerevisiae [15] and in the assay on Saccharomyces cerevisiae [17] was “Active” in each case. Also, in the assay on Neurospora crassa [16], the “growth inhibition (GI)” value was “inactive”. The result in the assay on Saccharomyces cerevisiae [18] and in the assay on Saccharomyces cerevisiae [19] was inactive.
With NYSTATIN, the “growth inhibition (GI)” value in the assay with Saccharomyces cerevisiae [1] and with Saccharomyces cerevisiae [2] was “Active” in each case.
Take `Cc1cccc(N(C)C(=S)Oc2ccc3ccccc3c2)c1`: the “growth inhibition (GI)” value in the assay on Saccharomyces cerevisiae [1] and in the assay on Saccharomyces cerevisiae [2] was “inactive” throughout.
Consider `CCCCCCCCCCCCCCCC(=O)N[C@H]1C[C@@H](O)[C@@H](O)NC(=O)[C@@H]2[C@@H](O)[C@@H](C)CN2C(=O)[C@H]([C@@H](C)O)NC(=O)[C@H]([C@H](O)[C@@H](O)c2ccc(O)cc2)NC(=O)[C@@H]2C[C@@H](O)CN2C(=O)[C@H]([C@@H](C)O)NC1=O` (Palmitoyl-[Orn(4R-OH,5R-OH)]T[Hyp][hTyr(3S-OH,4S-OH)]T[Pro(3S-OH,4S-Me)]; lactam 1-C), for which the “growth inhibition (GI)” value in the assay on Saccharomyces cerevisiae [2] is “inactive”.
For `N=C(N)NCCC[C@@H]1NC(=O)[C@H](CCCNC(=N)N)NC(=O)[C@H](CCCNC(=N)N)NC(=O)[C@H](CCCNC(=N)N)NC(=O)[C@H](CCCNC(=N)N)NC(=O)[C@H](CCCNC(=N)N)NC(=O)[C@H](CCCNC(=N)N)NC1=O` [NOVEXATIN], the “growth inhibition (GI)” value with Saccharomyces cerevisiae [20] and in the assay on Saccharomyces cerevisiae [21] was “Active” each time. In addition, the “fold change (FC)” value in the assay with Saccharomyces cerevisiae [22] is listed as over 3.
